Reference: ChEMBL document CHEMBL1141308, “The ansacarbamitocins: polar ansamitocin derivatives” (J Nat Prod, 2007)
Activity calls are given as the source filed them. The rule behind the calls is not given here.

Experiments:
[1] = Antifungal activity against Septoria nodorum at 25 ug/mL; type: functional
How it was run: (§1)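 In vitro antifungal screening assay against the named Septoria species, testing purified compounds at a single concentration of 25 µg/mL.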

Septoria = assay: Antifungal activity against Septoria tritici at 25 ug/mL; type: functional; how it was run: as §1

Compound	Activity [1]	Activity (Septoria)
CNC(=O)O[C@H]1CC(=O)N([C@H]2O[C@@H](CO)[C@H](OC(N)=O)[C@@H](OC)[C@@H]2O)c2cc(cc(O)c2Cl)C/C(C)=C/C=C/[C@@H](OC)[C@@]2(O)C[C@H](OC(=O)N2)[C@@H](C)[C@H]2O[C@@]12C	inactive	inactive
CNC(=O)O[C@H]1CC(=O)N([C@H]2O[C@@H](COC(C)=O)[C@H](OC(N)=O)[C@@H](O)[C@@H]2O)c2cc(cc(O)c2Cl)C/C(C)=C/C=C/[C@@H](OC)[C@@]2(O)C[C@H](OC(=O)N2)[C@@H](C)[C@H]2O[C@@]12C	inactive	inactive
CNC(=O)O[C@H]1CC(=O)N([C@H]2O[C@@H](CO)[C@H](O)[C@@H](OC)[C@@H]2O)c2cc(cc(O)c2Cl)C/C(C)=C/C=C/[C@@H](OC)[C@@]2(O)C[C@H](OC(=O)N2)[C@@H](C)[C@H]2O[C@@]12C	inactive	inactive
CNC(=O)O[C@H]1CC(=O)N([C@H]2O[C@@H](COC(C)=O)[C@H](OC(N)=O)[C@@H](OC)[C@@H]2O)c2cc(cc(O)c2Cl)C/C(C)=C/C=C/[C@@H](OC)[C@@]2(O)C[C@H](OC(=O)N2)[C@@H](C)/C=C/1C	inactive	inactive
CNC(=O)O[C@H]1CC(=O)N([C@H]2O[C@@H](COC(C)=O)[C@H](OC(N)=O)[C@@H](OC)[C@@H]2O)c2cc(cc(O)c2Cl)C/C(C)=C/C=C/[C@@H](OC)[C@@]2(O)C[C@H](OC(=O)N2)[C@@H](C)[C@H]2O[C@@]12C	inactive	inactive
CNC(=O)O[C@H]1CC(=O)N([C@H]2O[C@@H](CO)[C@H](O)[C@@H](O)[C@@H]2O)c2cc(cc(O)c2Cl)C/C(C)=C/C=C/[C@@H](OC)[C@@]2(O)C[C@H](OC(=O)N2)[C@@H](C)[C@H]2O[C@@]12C	inactive	inactive
CNC(=O)O[C@H]1CC(=O)N([C@H]2O[C@@H](CO)[C@H](OC(N)=O)[C@@H](O)[C@@H]2O)c2cc(cc(O)c2Cl)C/C(C)=C/C=C/[C@@H](OC)[C@@]2(O)C[C@H](OC(=O)N2)[C@@H](C)[C@H]2O[C@@]12C	inactive	inactive
CNC(=O)O[C@H]1CC(=O)N([C@H]2O[C@@H](COC(C)=O)[C@H](OC(N)=O)[C@@H](O)[C@@H]2O)c2cc(cc(O)c2Cl)C/C(C)=C/C=C/[C@@H](OC)[C@@]2(O)C[C@H](OC(=O)N2)[C@@H](C)/C=C/1C	inactive	inactive
